ChEMBL document CHEMBL1126117, “Synthesis and chemical characterization of N-substituted phenoxazines directed toward reversing vinca alkaloid resistance in multidrug-resistant cancer cells” (J Med Chem, 1992)

Columns and labels:
KB [1] = assay: Increase in the accumulation of vinblastine in multi-drug resistant KB8-5 (HeLa variant) cell line in vitro.; assay type: functional, Homo sapiens; set-up: concentration or dose not given beside the values
Summary of the method: (§1)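 Radiolabel accumulation. Cell monolayers (2×10^6 cells, attached overnight; KBChR-8-5 kept with 10 ng/mL colchicine) were washed and held 10 min in physiologic Tris buffer. They were then given serum-free RPMI-1640 in 25 mM Hepes, pH 7.4, with [3H]VCR (70.4 nM) or [3H]VLB (49.5 nM), ±modulator at 100 μM (<0.1% DMSO), for 2 h at room temperature. Cells were washed in ice-cold PBS, trypsinized and scintillation-counted, with cell number counted per dish. Percent control = uptake with/without modulator ×100. Mean of two experiments, each done in triplicate.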

GC3/Cl [2] = assay: Increase in the accumulation of vincristine in multi-drug resistant GC3/Cl (human adenocarcinoma) cell line in vitro.; assay type: functional
KB [3] = assay: Increase in the accumulation of vincristine in multi-drug resistant KB8-5 (HeLa variant) cell line in vitro.; assay type: functional, Homo sapiens; set-up: concentration or dose not given beside the values; summary of the method: as §1
KB [4] = assay: Percent control was evaluated by measuring the ability to increase the vinca alkaloid, vincristine(VCR) in KB8-5 cell line.; assay type: functional, Homo sapiens; summary of the method: as §1
KB [5] = assay: Percent control was evaluated by measuring the ability to increase the vinca alkaloid, vinblastine(VLB) in KB8-5 cell line.; assay type: functional, Homo sapiens; summary of the method: as §1
KB [6] = assay: Inhibitory concentration was evaluated by measuring the potentiation of VCR cytotoxicity in KB8-5 cell line.; assay type: functional, cell-based; conditions: Homo sapiens
Summary of the method: (§2)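 Colony-formation assay. Cells were given graded VCR or VLB continuously for 7 days at 37 °C, with or without modulator at the concentration that alone reduced colony formation by 10%. Colonies were then stained with crystal violet and counted. Vinca IC50 values were derived with and without modulator, and the result was expressed as fold potentiation.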

GC3/Cl [7] = assay: Concentration required to produce 50% reduction in clonogenic survival of GC3/Cl cell line.; assay type: functional, cell-based; conditions: Homo sapiens
Summary of the method: (§3)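 Clonogenic survival. KBChR-8-5 cells were plated in triplicate at 1000/well and GC3 cells at 3000/well. After 24 h the medium was replaced with fresh medium holding modulator at 1-100 μM (final 0.1% DMSO). Cells were kept 7 days at 37 °C, then stained with crystal violet and the colonies counted. The 50% and 10% colony-reduction concentrations were read from concentration-survival curves versus controls.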

KB [8] = assay: Concentration required to produce 10% reduction in clonogenic survival of KB8-5 cell line.; assay type: functional; conditions: Homo sapiens; summary of the method: as §3
GC3/Cl [9] = assay: Inhibitory concentration was evaluated by measuring the potentiation of VLB cytotoxicity in GC3/Cl cell line.; assay type: functional, cell-based; conditions: Homo sapiens; summary of the method: as §2
GC3/Cl [10] = assay: Increase in the accumulation of vinblastine in multi-drug resistant GC3/Cl (human adenocarcinoma) cell line in vitro.; assay type: functional; set-up: concentration or dose not given beside the values
KB [11] = assay: Concentration required to produce 50% reduction in clonogenic survival of KB8-5 cell line.; assay type: functional, cell-based; conditions: Homo sapiens; summary of the method: as §3
GC3/Cl [12] = assay: Concentration required to produce 10% reduction in clonogenic survival of GC3/Cl cell line.; assay type: functional, cell-based; conditions: Homo sapiens; summary of the method: as §3
KB [13] = assay: Inhibitory concentration was evaluated by measuring the potentiation of VLB cytotoxicity in KB8-5 cell line.; assay type: functional, cell-based; conditions: Homo sapiens; summary of the method: as §2
GC3/Cl [14] = assay: Inhibitory concentration was evaluated by measuring the potentiation of VCR cytotoxicity in GC3/Cl cell line.; assay type: functional, cell-based; conditions: Homo sapiens; summary of the method: as §2

## O=C(N1c2ccccc2Oc2ccccc21)C(F)(F)F
KB [1]
  Control: 827%
GC3/Cl [2]
  Control: 230%
KB [3]
  Control: 415%

## CCN(CC)CC(=O)N1c2ccccc2Oc2ccccc21
KB [1]
  Control: 953%
GC3/Cl [2]
  Control: 160%
KB [3]
  Control: 184%

## O=C(CCl)N1c2ccccc2Oc2ccccc21
KB [4]
  Control: 138%
KB [5]
  Control: 236%

## OCCN(CCO)CCCN1c2ccccc2Oc2ccccc21
KB [1]
  Control: 1666%
KB [6]
  IC50: 0.0059 µM
GC3/Cl [7]
  IC50: 37 µM
KB [3]
  Control: 473%
KB [8]
  IC10: 25 µM
GC3/Cl [9]
  IC50: 0.002 µM
GC3/Cl [10]
  Control: 1070%
KB [11]
  IC50: 38 µM
GC3/Cl [12]
  IC10: 25 µM
KB [13]
  IC50: 0.0027 µM
GC3/Cl [14]
  IC50: 0.0048 µM

## c1ccc2c(c1)Oc1ccccc1N2CCCN1CCCCC1
KB [1]
  Control: 1227%
KB [3]
  Control: 435%
GC3/Cl [10]
  Control: 633%

## c1ccc2c(c1)Oc1ccccc1N2CCCN1CCCC1
KB [1]
  Control: 969%
GC3/Cl [2]
  Control: 250%
KB [3]
  Control: 408%
GC3/Cl [10]
  Control: 757%

## ClCCCCN1c2ccccc2Oc2ccccc21
KB [1]
  Control: 792%
KB [3]
  Control: 398%
GC3/Cl [10]
  Control: 361%

## c1ccc2c(c1)Oc1ccccc1N2CCCCN1CCOCC1
KB [1]
  Control: 2684%
KB [6]
  IC50: 0.0045 µM
GC3/Cl [7]
  IC50: 17 µM
KB [3]
  Control: 702%
KB [8]
  IC10: 6 µM
GC3/Cl [9]
  IC50: 0.002 µM
GC3/Cl [10]
  Control: 1175%
KB [11]
  IC50: 18 µM
GC3/Cl [12]
  IC10: 10 µM
KB [13]
  IC50: 0.002 µM
GC3/Cl [14]
  IC50: 0.0024 µM

## CCN(CC)CCCN1c2ccccc2Oc2ccccc21
KB [1]
  Control: 2123%
GC3/Cl [7]
  IC50: 10 µM
KB [3]
  Control: 546%
GC3/Cl [10]
  Control: 1025%
KB [11]
  IC50: 15 µM

## CCN(CC)CCCCN1c2ccccc2Oc2ccccc21
KB [1]
  Control: 697%
KB [3]
  Control: 211%
GC3/Cl [10]
  Control: 737%

## c1ccc2c(c1)Oc1ccccc1N2CCCN1CCOCC1
KB [1]
  Control: 1717%
KB [6]
  IC50: 0.0019 µM
GC3/Cl [7]
  IC50: 40 µM
KB [3]
  Control: 742%
KB [8]
  IC10: 25 µM
GC3/Cl [9]
  IC50: 0.002 µM
GC3/Cl [10]
  Control: 960%
KB [11]
  IC50: 73 µM
GC3/Cl [12]
  IC10: 25 µM
KB [13]
  IC50: 0.0016 µM
GC3/Cl [14]
  IC50: 0.0021 µM

## c1ccc2c(c1)Oc1ccccc1N2CCCCN1CCCC1
KB [1]
  Control: 477%
GC3/Cl [7]
  IC50: 7 µM
KB [3]
  Control: 198%
GC3/Cl [10]
  Control: 1315%
KB [11]
  IC50: < 7 µM

## O=C(CN1CCN(CCO)CC1)N1c2ccccc2Oc2ccccc21
KB [1]
  Control: 776%
KB [3]
  Control: 280%

## OCCN(CCO)CCCCN1c2ccccc2Oc2ccccc21
KB [1]
  Control: 403%
GC3/Cl [7]
  IC50: 16 µM
KB [3]
  Control: 92%
GC3/Cl [10]
  Control: 1165%
KB [11]
  IC50: < 10 µM

## OCCN1CCN(CCCN2c3ccccc3Oc3ccccc32)CC1
KB [1]
  Control: 824%
KB [3]
  Control: 343%
GC3/Cl [10]
  Control: 879%

## ClCCCN1c2ccccc2Oc2ccccc21
KB [1]
  Control: 342%
KB [6]
  IC50: 0.0118 µM
GC3/Cl [7]
  IC50: 83 µM
KB [3]
  Control: 454%
KB [8]
  IC10: 20 µM
GC3/Cl [9]
  IC50: 0.0017 µM
GC3/Cl [10]
  Control: 570%
KB [11]
  IC50: 57 µM
GC3/Cl [12]
  IC10: 50 µM
KB [13]
  IC50: 0.0053 µM
GC3/Cl [14]
  IC50: 0.002 µM

## c1ccc2c(c1)Oc1ccccc1N2CCCCN1CCCCC1
KB [1]
  Control: 1071%
GC3/Cl [7]
  IC50: 7 µM
KB [3]
  Control: 196%
GC3/Cl [10]
  Control: 1121%
KB [11]
  IC50: < 7 µM

## O=C(CN1CCCCC1)N1c2ccccc2Oc2ccccc21
KB [1]
  Control: 2023%
KB [6]
  IC50: 0.006 µM
GC3/Cl [7]
  IC50: 88 µM
KB [3]
  Control: 326%
KB [8]
  IC10: 40 µM
GC3/Cl [9]
  IC50: 0.0022 µM
KB [11]
  IC50: 73 µM
GC3/Cl [12]
  IC10: 40 µM
KB [13]
  IC50: 0.0023 µM
GC3/Cl [14]
  IC50: 0.0029 µM

## O=C(CN1CCOCC1)N1c2ccccc2Oc2ccccc21
KB [1]
  Control: 674%
KB [3]
  Control: 290%

## OCCN1CCN(CCCCN2c3ccccc3Oc3ccccc32)CC1
KB [1]
  Control: 188%
GC3/Cl [7]
  IC50: 7 µM
KB [3]
  Control: 91%
GC3/Cl [10]
  Control: 1340%
KB [11]
  IC50: < 7 µM

## O=C(CN1CCCC1)N1c2ccccc2Oc2ccccc21
KB [1]
  Control: 776%
KB [3]
  Control: 188%

## COc1ccc(CCN(C)CCCC(C#N)(c2ccc(OC)c(OC)c2)C(C)C)cc1OC (stereo not given)
KB [1]
  Control: 1124%
